High-throughput results: PubChem BioAssay, Johns Hopkins Ion Channel Center
A selection: hits, their analogues and other compounds. The true share with any hit is near 3.5%.
RGS4 act – potentiators or activators of RGS4 | HEK293 M3R/inducible RGS4, carbachol calcium flux Fluo4; stronger effect = lower value | 0.92% of 310,000 active | B-score at 10 µM | AID 463111;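 active = B-score of the integrated calcium signal more than 4 SD below the library mean, with starting fluorescence not abnormally high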;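 note: negative B-score means reduced calcium response which marks RGS4 activation or potentiation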
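Also added: carbachol at ECmax as muscarinic agonist stimulus; Assay system: HEK293 cells with stable M3R and inducible RGS4; Timing: overnight RGS4 induction, 30 min dye load 37 °C, 20 min compound RT; Measured by: Fluo4-AM (2 µM) calcium-flux fluorescence, kinetic read.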
MrgX1 allo act – human MrgX1 positive allosteric modulation, primary screen. Q96LB2. MrgX1-HEK293, Fluo-4 calcium flux, FDSS; stronger effect = higher value. B-score at 10 µM. 0.63% of 310,000 active. AID 588675;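 active = plate-corrected calcium response at least 3 library SD above typical, normal starting fluorescence, not activating the receptor alone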;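 note: compound read alongside a low EC10 to EC30 dose of BAM8-22 agonist; peak minus trough fluorescence over baseline measured at the second addition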
Target sequence (Q96LB2 whole entry, looked up): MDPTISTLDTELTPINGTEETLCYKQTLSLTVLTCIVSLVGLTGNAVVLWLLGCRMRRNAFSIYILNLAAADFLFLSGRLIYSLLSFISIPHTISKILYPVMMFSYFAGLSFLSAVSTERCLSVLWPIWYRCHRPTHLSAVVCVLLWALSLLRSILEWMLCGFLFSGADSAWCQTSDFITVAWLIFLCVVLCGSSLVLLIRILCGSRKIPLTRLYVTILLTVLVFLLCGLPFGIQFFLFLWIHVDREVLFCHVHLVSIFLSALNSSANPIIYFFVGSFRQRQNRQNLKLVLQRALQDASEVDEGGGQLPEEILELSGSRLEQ
RGS4 inh – human RGS4 inhibition; HEK293 M3R/RGS4 inducible, Fluo-4 calcium flux; stronger effect = higher value; triggered by carbachol at its EC20; B-score at 10 µM; 0.45% of 310,000 active; AID 463165;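 active = B-score, a plate-corrected calcium signal, over three deviations above library mean, with baseline fluorescence within five deviations of library mean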;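 note: RGS4 expression induced by doxycycline in cells with stable M3 receptor; B-score is computed from the integrated fluorescence ratio over baseline after carbachol; higher B-score means a larger calcium signal and so more RGS4 inhibition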
MrgX1 ag – human MrgX1 receptor agonism, primary screen | Q96LB2 | MrgX1-HEK293 cells, Fluo-4 calcium fluorescence, agonist mode; stronger effect = higher value | B-score at 10 µM | 0.44% of 310,000 active | AID 588627;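 active = calcium response B-score plate-corrected fluorescence ratio at least 3 library SD, with starting fluorescence B-score inside 5 SD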
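System: HEK293 cells stably expressing human MrgX1 receptor; Dosing: test compound in the initial addition of three; Schedule: overnight plating, then 30 min 37 °C plus 30 min room-temperature dye loading; Detection: kinetic calcium dye fluorescence, Fluo-4 NW; Controls: per-plate positive and negative controls for Z′ factor.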
MrgX1 antag – blocks BAM8-22 activation of human MrgX1 receptor | MRGX1-HEK293 calcium flux, Fluo-4, BAM8-22 antagonism; stronger effect = lower value | B-score at 10 µM | 1.3% of 310,000 active | AID 588676;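 active = calcium-response B-score plate-corrected more than 3 library SD below zero, starting fluorescence within 5 deviations, no agonist response on first addition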;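 note: peak minus trough fluorescence over baseline after final BAM8-22 challenge near maximal dose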
The depositor's hits bear a star; i = inactive; . = no result given.

SMILES	RGS4 act	MrgX1 allo act	RGS4 inh	MrgX1 ag	MrgX1 antag
COc1ccc(S(=O)(=O)c2c(N)n(Cc3ccco3)c3nc4ccccc4nc23)cc1	i	i	i	i	-5.5*
O=C(c1ccc(N2CCN(C(=O)c3ccccc3Br)CC2)cc1)c1cccc(F)c1	i	i	i	i	i
Cc1ccc(C(C)C)c(OCC(=O)NCC(c2cccs2)N2CCOCC2)c1 (configuration not stated)	i	i	i	28*	i
O=C(COc1ccc(C(=O)c2ccccc2)cc1)Nc1cccnc1	i	i	i	i	i
Cc1cc(/C=C\c2ccc3cc(N(C)C)ccc3[n+]2C)c(C)n1-c1ccccc1	.	i	.	i	-9.7*
O=S(=O)(c1ccc(Cl)cc1)N1CCN(Cc2c[nH]c3ccccc23)CC1	-7.5*	i	i	i	i
CC1CCN(CCCCOc2cccc(Br)c2)CC1	-7*	i	i	i	i
Cc1ccc(S(=O)(=O)N2CCCC2)cc1C(=O)N1CCN(Cc2ccccc2)CC1	i	i	i	i	i
O=C(O)C(c1ccccc1)N1C(=O)/C(=C\c2ccc(O)c(O)c2)SC1=S (configuration not stated)	i	i	i	27*	i
COc1cc(/C=C2/C(=N)N3C(=NC2=O)SN=C3S(C)(=O)=O)ccc1OS(=O)(=O)c1ccc(C)cc1	i	10*	i	i	i
CC(OC(=O)c1cccc(-n2cnnn2)c1)C(=O)Nc1ccc(N(C)C)cc1 (configuration not stated)	i	i	i	i	i
COc1ccccc1NC(=O)c1sc2nc(N3CCOCC3)c3c(c2c1N)CCCC3	i	i	i	i	i
O=C(NC(=S)Nc1ccc(N2CCCC2)cc1)c1ccc(F)cc1	i	i	i	i	i
CC(=O)c1ccc(N(CC(=O)NC2CCCC2)C(=O)CNC(=O)c2ccco2)cc1	i	i	i	i	i
CC(C)C(c1nnnn1Cc1ccc(F)cc1)N1CCN(Cc2ccc3c(c2)OCO3)CC1 (configuration not stated)	-7.2*	i	i	i	i
O=[N+]([O-])c1ccc(Oc2ccc(S(=O)(=O)N3CCOCC3)cn2)cc1	i	i	i	i	-8*
CCC1(CC)Cc2ccccc2C(=O)N1	i	i	i	i	i
CCOc1cc(/C=C2/C(=N)N3N=C(CC)SC3=NC2=O)ccc1OC(=O)c1ccco1	i	i	i	34*	i
COc1ccc(N2CCN(C(=O)c3cc([N+](=O)[O-])ccc3N3CCN(CCO)CC3)CC2)cc1	i	i	i	i	i
Cc1sc2ncnc(N3CCC(C(=O)NNC(=O)COc4ccccc4F)CC3)c2c1C	-7.7*	i	i	i	i
O=S(=O)(c1ccc(F)cc1)N1CCC2(CC1)OCCN2S(=O)(=O)c1cccs1	i	i	i	i	i
CN(C)c1ncc(CN2CCC(C(=O)Nc3ccc(-n4cccn4)cc3)CC2)s1	i	i	i	i	i
OCC[C@H]1C[C@H](O)[C@@H](O)[C@@]2(CCc3ccccc3O2)O1	.	i	.	i	i
CCOC(=O)c1cncc(O)c1	i	i	i	i	i
COc1cc(OC)cc(C(=O)Nc2sc3c(c2C(N)=O)CCC3)c1	i	i	i	i	i
COc1ccc(C2C(C#N)=C(N)SC(N)=C2C#N)cc1OC	i	i	i	i	-4.6*
C=C(C)CSc1nc2sc3c(c2c(=O)n1-c1ccccc1)CCN(C)C3	-7.5*	i	i	i	i
O=[N+]([O-])c1ccc(N=Nc2ncc[nH]2)cc1	i	i	i	i	i
C/C(=N\NC(=S)NCc1ccccc1)c1ccco1	i	8.1*	i	i	i
O=C1C2CC=C(Cl)CC2C(=O)N1CCN1CCOCC1 (configuration not stated)	i	i	i	i	i
